The target of one assay is NS3 (Hepatitis C virus, UniProt A3EZJ3). The assay is described as follows: Inhibitory activity against hepatitis C virus (HCV) NS3 protease. On the set-up: species or system Hepacivirus hominis. Summed up: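 His-tagged HCV NS3 fusion expressed in BL21(DE3) E. coli, purified, quantified by densitometry against BSA. Reaction started with GST-bead 5A5B substrate (3 µg); 37 °C, 15 min or <40% conversion. Cleavage read by SDS-PAGE, Coomassie, densitometry; IC50 determined.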

A further assay concerns the target Plasminogen (Homo sapiens, UniProt P00747). Kind of assay: Inhibitory activity against plasmin. The essentials:
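Fluorogenic casein-substrate protease kit assay using 0.002U plasmin per reaction at 30 °C, stopped within the linear phase of the reaction; IC50 determined.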

Some results are limits rather than exact numbers.

Sequence of Plasminogen (P00747 97-580 limits assumed): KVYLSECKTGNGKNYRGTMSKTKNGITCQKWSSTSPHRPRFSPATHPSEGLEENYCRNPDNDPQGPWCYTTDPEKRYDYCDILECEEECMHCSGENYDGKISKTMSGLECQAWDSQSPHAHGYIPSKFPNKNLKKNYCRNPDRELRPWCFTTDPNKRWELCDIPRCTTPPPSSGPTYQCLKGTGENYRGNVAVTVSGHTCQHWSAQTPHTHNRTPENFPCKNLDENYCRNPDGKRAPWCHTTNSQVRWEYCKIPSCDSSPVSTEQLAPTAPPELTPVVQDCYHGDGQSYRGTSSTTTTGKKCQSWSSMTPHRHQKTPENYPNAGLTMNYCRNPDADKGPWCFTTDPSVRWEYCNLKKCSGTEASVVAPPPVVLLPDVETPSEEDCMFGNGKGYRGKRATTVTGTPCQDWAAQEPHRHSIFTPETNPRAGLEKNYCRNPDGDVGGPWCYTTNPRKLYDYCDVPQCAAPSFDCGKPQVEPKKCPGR
Sequence of Plasminogen (P00747 581-810 limits assumed): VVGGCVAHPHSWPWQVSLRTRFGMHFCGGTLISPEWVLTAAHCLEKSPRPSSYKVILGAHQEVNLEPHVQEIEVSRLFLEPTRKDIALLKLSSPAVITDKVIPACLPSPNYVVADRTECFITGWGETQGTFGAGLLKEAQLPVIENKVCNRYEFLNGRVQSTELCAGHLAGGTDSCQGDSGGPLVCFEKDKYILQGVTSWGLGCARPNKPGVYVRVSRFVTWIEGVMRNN
Sequence of NS3 (A3EZJ3 whole entry, the tested form may be a part): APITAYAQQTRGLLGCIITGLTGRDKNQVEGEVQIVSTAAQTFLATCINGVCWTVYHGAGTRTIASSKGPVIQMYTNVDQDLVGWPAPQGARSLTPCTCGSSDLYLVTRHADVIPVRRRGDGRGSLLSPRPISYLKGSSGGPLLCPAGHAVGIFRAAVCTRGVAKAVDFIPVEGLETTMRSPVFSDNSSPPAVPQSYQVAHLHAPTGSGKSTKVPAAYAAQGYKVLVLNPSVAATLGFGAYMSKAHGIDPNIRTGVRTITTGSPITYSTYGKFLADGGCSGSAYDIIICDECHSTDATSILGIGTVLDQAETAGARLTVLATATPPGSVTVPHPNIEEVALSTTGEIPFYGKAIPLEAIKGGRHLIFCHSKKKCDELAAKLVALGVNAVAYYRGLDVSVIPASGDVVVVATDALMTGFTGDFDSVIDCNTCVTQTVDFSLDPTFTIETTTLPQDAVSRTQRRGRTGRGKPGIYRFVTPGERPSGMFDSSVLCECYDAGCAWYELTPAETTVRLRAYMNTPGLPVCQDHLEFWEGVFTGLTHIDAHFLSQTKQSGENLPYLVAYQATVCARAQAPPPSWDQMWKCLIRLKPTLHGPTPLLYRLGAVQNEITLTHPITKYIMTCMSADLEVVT

Turning to `C=CCN1C(=O)/C(=C/c2cc3c(cc2[N+](=O)[O-])OCO3)SC1=S`, the IC50 was 40 µM against NS3 and below 1 µM on Plasminogen.

Turning to `CCOC(=O)CN1C(=O)/C(=C(\C)c2cccc(OC(=O)N[C@@H](CC(C)C)C(=O)N(CCN(Cc3ccc(C(=O)OC)cc3)Cc3ccc(C(=O)OC)cc3)Cc3ccc(Cl)cc3)c2)SC1=S`, the results for the IC50 against NS3 and against Plasminogen were 16 µM and 20 µM, respectively.

For the molecule `O=C(O)CN1C(=O)/C(=C/c2cc([N+](=O)[O-])ccc2F)SC1=S`, the IC50 is 64 µM on NS3 and 13 µM at Plasminogen.

Consider `COC(=O)CN1C(=O)/C(=C/c2cc3c(cc2[N+](=O)[O-])OCO3)SC1=S`, for which the IC50 on NS3 was 71 µM; against Plasminogen it was below 1 µM.

In the case of `CCOC(=O)CN1C(=O)/C(=C(\C)c2cccc(NS(=O)(=O)c3ccc(-c4ccc(S(=O)(=O)NCCNC(=O)OC(C)(C)C)cc4)cc3)c2)SC1=S`, the results for the IC50 on NS3 and at Plasminogen were 15 µM and 20 µM, respectively.

For `C/C(=C1/SC(=S)N(CC(=O)O)C1=O)c1ccc(-c2ccccc2)cc1`, the IC50 at NS3 was 20 µM; at Plasminogen, 7 µM.
